Activity calls are given as the source filed them.
How the values were obtained:
Mus musculus [1] = assay: Anticonvulsant activity in albino CF1 mouse assessed as protection against subcutaneous metrazol-induced seizures at 30 to 300 mg/kg, ip after 0.5 to 4 hrs; assay type: functional, organism-based
Procedure, shortened: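 CF No. 1 male mice dosed ip at 30, 100 or 300 mg/kg (saline or 0.5% methylcellulose), then given pentetrazole 85 mg/kg sc as 0.5% solution in posterior midline. Watched 30 min. Protection means no threshold seizure (single clonic spasm episode of at least 5 s). Expressed as protected/tested.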

Mus musculus [2] = assay: Neurotoxicity in albino CF1 mouse assessed as minimal motor impairment at 300 mg/kg, ip after 4 hrs by rotorod test; assay type: toxicity, organism-based; parameters: dose 300 mg/kg, route intraperitoneal; settings: in vivo
Procedure, shortened: (§1)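 Rotarod in male CF No. 1 mice after ip dosing (30, 100, 300 mg/kg; saline or 0.5% methylcellulose) at 15–240 min. Knurled plastic rod, 1-inch diameter, 6 rpm. Toxicity means failing to stay on for 1 min on three successive attempts. Recorded as toxic/tested.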

Mus musculus [3] = assay: Neurotoxicity in albino CF1 mouse assessed as minimal motor impairment at 300 mg/kg, ip after 0.5 hr by rotorod test; assay type: toxicity, organism-based; parameters: dose 300 mg/kg, route intraperitoneal; settings: in vivo; procedure, shortened: as §1
Mus musculus [4] = assay: Neurotoxicity in albino CF1 mouse assessed as minimal motor impairment at 100 mg/kg, ip after 4 hrs by rotorod test; assay type: toxicity, organism-based; parameters: dose 100 mg/kg, route intraperitoneal; settings: in vivo; procedure, shortened: as §1
Mus musculus [5] = assay: Neurotoxicity in albino CF1 mouse assessed as minimal motor impairment at 100 mg/kg, ip after 0.5 hr by rotorod test; assay type: toxicity, organism-based; parameters: dose 100 mg/kg, route intraperitoneal; settings: in vivo; procedure, shortened: as §1
Mus musculus [6] = assay: Anticonvulsant activity in albino CF1 mouse assessed as protection against maximal electroshock-induced seizures at 300 mg/kg, ip after 4 hrs; assay type: functional, organism-based; parameters: dose 300 mg/kg
Procedure, shortened: (§2)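 Male albino CF No. 1 mice (18–25 g) dosed ip at 30, 100 and 300 mg/kg in saline or 0.5% methylcellulose, tested 15, 30, 60 and 240 min after dosing. Maximal electroshock seizures elicited with 60-cycle alternating current. Scored as animals protected/animals tested, small qualitative groups.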

Mus musculus [7] = assay: Anticonvulsant activity in albino CF1 mouse assessed as protection against maximal electroshock-induced seizures at 300 mg/kg, ip after 0.5 hr; assay type: functional, organism-based; parameters: dose 300 mg/kg; procedure, shortened: as §2
Mus musculus [8] = assay: Anticonvulsant activity in albino CF1 mouse assessed as protection against maximal electroshock-induced seizures at 100 mg/kg, ip after 4 hrs; assay type: functional, organism-based; parameters: dose 100 mg/kg; procedure, shortened: as §2
Mus musculus [9] = assay: Anticonvulsant activity in albino CF1 mouse assessed as protection against maximal electroshock-induced seizures at 100 mg/kg, ip after 0.5 hr; assay type: functional, organism-based; parameters: dose 100 mg/kg; procedure, shortened: as §2
Mus musculus [10] = assay: Neurotoxicity in albino CF1 mouse assessed as minimal motor impairment at 100 mg/kg, ip after 1 hr by rotorod test; assay type: toxicity, organism-based; parameters: dose 100 mg/kg, route intraperitoneal; settings: in vivo; procedure, shortened: as §1
Mus musculus [11] = assay: Neurotoxicity in albino CF1 mouse assessed as minimal motor impairment at 100 mg/kg, ip after 0.25 hr by rotorod test; assay type: toxicity, organism-based; parameters: dose 100 mg/kg, route intraperitoneal; settings: in vivo; procedure, shortened: as §1
Mus musculus [12] = assay: Anticonvulsant activity in albino CF1 mouse assessed as protection against maximal electroshock-induced seizures at 100 mg/kg, ip after 1 hr; assay type: functional, organism-based; parameters: dose 100 mg/kg; procedure, shortened: as §2
Mus musculus [13] = assay: Anticonvulsant activity in albino CF1 mouse assessed as protection against maximal electroshock-induced seizures at 100 mg/kg, ip after 0.25 hr; assay type: functional, organism-based; parameters: dose 100 mg/kg; procedure, shortened: as §2
Mus musculus [14] = assay: Anesthetic activity in […] assessed as latency in response to thermal stimuli administered as 2% solution, sc measured after 15 mins by modified tail immersion test; assay type: functional, albino CF1
Mus musculus [15] = assay: Anesthetic activity in albino CF1 mouse assessed as latency in response to thermal stimuli administered as 1% solution, sc measured after 15 mins by modified tail immersion test; assay type: functional
Procedure, shortened: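 Male Albino Swiss (CD-1) mice, 6-8 per group, tested at 1% and 2% compound concentration. Tail distal 3 cm immersed in water at 50 ± 0.5 °C 15 min after treatment. Tail-withdrawal latency recorded with a 20 s cutoff. Value is % difference in latency vs vehicle-treated mice. Mean ± SEM, Student's t-test.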

Mus musculus [16] = assay: […] activity in ip dosed albino CF1 mouse assessed as inhibition of phenylbenzoquinone-induced writhing administered after 30 mins prior challenge; assay type: functional
Procedure, shortened: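 Male Albino Swiss (CD-1) mice, 6-8 per dose. Compound given ip in 0.5% methylcellulose. 30 min later, 0.25 ml of 0.02% phenylbenzoquinone injected. After 5 min, writhes counted over 10 min. % effect = (vehicle mean − drug mean)/vehicle mean × 100. ED50 derived; Student's t-test.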

Mus musculus [17] = assay: Analgesic activity in albino CF1 mouse assessed as inhibition of heat-induced paw licking or jumping behaviour administered after 30 mins prior heat challenge by hot plate method; assay type: functional

Compound | Activity (Mus musculus [1]) | Activity (Mus musculus [2]) | Activity (Mus musculus [3]) | Activity (Mus musculus [4]) | Activity (Mus musculus [5]) | Activity (Mus musculus [6]) | Activity (Mus musculus [7]) | Activity (Mus musculus [8]) | Activity (Mus musculus [9]) | Activity (Mus musculus [10]) | Activity (Mus musculus [11]) | Activity (Mus musculus [12]) | Activity (Mus musculus [13]) | Activity (Mus musculus [14]) [%] | Activity (Mus musculus [15]) [%] | ED50 (Mus musculus [16]) [mg/kg] | ED50 (Mus musculus [17]) [mg/kg]
Cc1cccc(C)c1NC1CCOC1=O (configuration not stated) | inactive | Non-toxic | Non-toxic | Non-toxic | Non-toxic | inactive | inactive | inactive | inactive |  |  |  |  |  |  |  | 
COc1ccc(CCN/C(C)=C2/CCOC2=O)cc1OC | inactive | Non-toxic | Non-toxic | Non-toxic | Non-toxic | inactive | Active | inactive | inactive | Non-toxic | Non-toxic | inactive | inactive |  |  |  | 
CCN(CC)CC(=O)Nc1c(C)cccc1C [LIDOCAINE] |  |  |  |  |  |  |  |  |  |  |  |  |  | 173 | 132 |  | 
CC1CC(NCc2ccccc2)C(=O)O1.Cl (mixture of isomers) | inactive | Non-toxic | Non-toxic | Non-toxic | Non-toxic | inactive | inactive | inactive | inactive |  |  |  |  |  |  |  | 
COc1cccc(N2CCN(C3CCOC3=O)CC2)c1 (racemic) | inactive | Non-toxic | Non-toxic | Non-toxic | Non-toxic | inactive | Active | inactive | inactive |  |  |  |  | 75 | 6 | 3 | 3.2
O=C1OCCC1NCc1ccccc1C(F)(F)F (racemic) | inactive | Non-toxic | Non-toxic | Non-toxic | Non-toxic | inactive | inactive | inactive | inactive |  |  |  |  |  |  |  | 
O=C1OCCC1N1CCN(c2ccccc2)CC1 (racemic) | inactive | Non-toxic | Toxic | Non-toxic | Toxic | inactive | Active | inactive | inactive | Non-toxic | Non-toxic | inactive | inactive | 146 | 102 | 2.4 | 4
Cc1cccc(C)c1NC(=O)C1CCCCN1C (configuration not stated) [MEPIVACAINE] |  |  |  |  |  |  |  |  |  |  |  |  |  | 117 | 95 |  | 
O=C1OCCC1N1C(=O)c2ccccc2C1=O (racemic) | inactive | Non-toxic | Toxic | Non-toxic | Toxic | inactive | inactive | inactive | inactive |  |  |  |  |  |  | 4.5 | 33.9
O=C1OCCC1N1CCC(Cc2ccccc2)CC1 (racemic) | inactive | Toxic | Toxic | Non-toxic | Non-toxic | inactive | Active | inactive | inactive | Non-toxic | Non-toxic | inactive | inactive |  |  |  | 
C/C(NCc1ccccc1)=C1\CCOC1=O | inactive | Non-toxic | Non-toxic | Non-toxic | Non-toxic | inactive | Active | inactive | inactive | Non-toxic | Non-toxic | inactive | inactive |  |  |  | 
O=C1OCCC1N1CCN(c2ccc(F)cc2)CC1 (racemic) | inactive | Toxic | Toxic | Toxic | Toxic | inactive | inactive | inactive | inactive |  |  |  |  |  |  |  | 
COc1ccc(CNC2CCOC2=O)cc1.Cl (racemic) | inactive | Non-toxic | Non-toxic | Non-toxic | Non-toxic | inactive | inactive | inactive | inactive |  |  |  |  |  |  |  | 
Cl.O=C1OCCC1N1CCOCC1 (racemic) | inactive | Non-toxic | Toxic | Non-toxic | Non-toxic | inactive | inactive | inactive | inactive |  |  |  |  |  |  | 5.4 | 9.9
O=C1CC(N2CCN(c3ccccc3)CC2)CO1 (racemic) | inactive | Non-toxic | Toxic | Non-toxic | Toxic | inactive | inactive | inactive | inactive |  |  |  |  |  |  |  | 
COc1cc2c(cc1OC)CN(C1CCOC1=O)CC2 (racemic) | inactive | Non-toxic | Non-toxic | Non-toxic | Non-toxic | inactive | inactive | inactive | inactive |  |  |  |  |  |  | 6.1 | 39.8
CC1CC(N2CCN(c3ccccc3)CC2)C(=O)O1 (mixture of isomers) | inactive | Non-toxic | Toxic | Non-toxic | Non-toxic | inactive | Active | inactive | inactive | Non-toxic | Non-toxic | inactive | inactive |  |  |  | 
Cl.O=C1OCCC1NCc1ccccc1 (racemic) | inactive | Non-toxic | Non-toxic | Non-toxic | Non-toxic | inactive | inactive | inactive | inactive |  |  |  |  | 64 | 1 | 2.4 | 4.3
CN1CC[C@]23c4c5ccc(O)c4O[C@H]2[C@@H](O)C=C[C@H]3[C@H]1C5 [MORPHINE] |  |  |  |  |  |  |  |  |  |  |  |  |  |  |  | 2.4 | 3.4
CC(=O)Oc1ccccc1C(=O)O [ASPIRIN] |  |  |  |  |  |  |  |  |  |  |  |  |  |  |  | 39.2 | 
COc1ccc(N2CCN(C3CCOC3=O)CC2)cc1 (racemic) | inactive | Non-toxic | Non-toxic | Non-toxic | Non-toxic | inactive | inactive | inactive | inactive |  |  |  |  | 49 | -3 | 9.6 | 32.5

From ChEMBL document CHEMBL2203146, “Search for anticonvulsant and analgesic active derivatives of dihydrofuran-2(3H)-one” (Bioorg Med Chem, 2012)
